The nature of test [1]: inhibitors of TNFa-induced NFkB p65 translocation, primary screen, imaging, HUVEC, MLSMR starter and 10KST1 sets (AID 438;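 active means inhibition above 20% together with a positive visual image hit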;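 further: compound added about 3h40 before a 20 min TNFalpha stimulation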;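 on inhibition: signal is the nuclear over cytoplasmic p65 intensity ratio per well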). As to conditions: HUVEC TNFa-induced p65 nuclear translocation; cell count: measured here: nuclei count (cytotoxicity indicator), at 2.08 µM; inhibition: at 2 µM, stronger effect = higher value, 0% TNFa-plus-vehicle, 100% no-TNFa wells.
Test [2] is described as follows: endothelial E-selectin expression blockers – imaging, HUVEC, immunofluorescence, MLSMR starter and 10KST1 sets, primary screen (AID 487;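 active means visually confirmed hit in the image check and inhibition above 20%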;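 on inhibition: signal is fraction of cell area covered by stained E-selectin grains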;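 on nuclei count: 100% = median nuclei count of all wells on the same plate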). As to conditions: HUVEC TNFalpha-induced E-selectin immunofluorescence imaging, at 2 µM; inhibition: stronger effect = higher value; nuclei count: measured here: cell number, toxicity.
The nature of test [3]: Primary imaging screen for DUSP6 inhibitors that restore phospho-Erk in transfected HeLa cells, chemical complementation (AID 609).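 On inhibition: phospho-Erk level distribution per well compared with pooled transfected vehicle control wells.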 As to conditions: HeLa MKP-3 transfected, phospho-Erk imaging KS statistic, at 10 µM, cells stimulated with TPA for 15 min.
For test [4], the target named is Dual specificity protein phosphatase 6 (Homo sapiens) (UniProt Q16828). The description is as above. As to conditions: HeLa MKP-3 transfected, phospho-Erk imaging KS statistic; at 10 µM; stronger effect = higher value; cells stimulated with TPA for 15 min.
Sequence of Dual specificity protein phosphatase 6 (Homo sapiens) (Q16828 whole entry, looked up): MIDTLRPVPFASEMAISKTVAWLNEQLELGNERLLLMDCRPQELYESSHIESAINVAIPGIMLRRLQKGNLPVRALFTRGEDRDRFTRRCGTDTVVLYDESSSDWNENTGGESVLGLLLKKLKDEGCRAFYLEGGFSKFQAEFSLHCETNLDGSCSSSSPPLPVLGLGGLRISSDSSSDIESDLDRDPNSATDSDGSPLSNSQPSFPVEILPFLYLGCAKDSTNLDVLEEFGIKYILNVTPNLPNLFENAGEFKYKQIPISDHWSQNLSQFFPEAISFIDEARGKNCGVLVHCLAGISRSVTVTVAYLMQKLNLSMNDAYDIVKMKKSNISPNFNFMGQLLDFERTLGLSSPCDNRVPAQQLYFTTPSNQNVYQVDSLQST
For test [5], the target named is Voltage-gated potassium channel subunit beta-2 (Rattus norvegicus) (UniProt P62483). The test can be described thus: inhibitors of rat Kvbeta2 reductase activity – biochemical, NADPH fluorescence, primary screen (AID 622;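 active means fluorescence slope higher than the sample average by over 3 SD, cut at about -0.22 in these data, passing the limit was not always enough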;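 further: slope of raw intensity against log time taken from 70 to 1610 s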). As to conditions: recombinant KvBeta, 4-cyanobenzaldehyde reduction, at 10 µM, stronger effect = higher value.
Sequence of Voltage-gated potassium channel subunit beta-2 (Rattus norvegicus) (P62483 whole entry, looked up): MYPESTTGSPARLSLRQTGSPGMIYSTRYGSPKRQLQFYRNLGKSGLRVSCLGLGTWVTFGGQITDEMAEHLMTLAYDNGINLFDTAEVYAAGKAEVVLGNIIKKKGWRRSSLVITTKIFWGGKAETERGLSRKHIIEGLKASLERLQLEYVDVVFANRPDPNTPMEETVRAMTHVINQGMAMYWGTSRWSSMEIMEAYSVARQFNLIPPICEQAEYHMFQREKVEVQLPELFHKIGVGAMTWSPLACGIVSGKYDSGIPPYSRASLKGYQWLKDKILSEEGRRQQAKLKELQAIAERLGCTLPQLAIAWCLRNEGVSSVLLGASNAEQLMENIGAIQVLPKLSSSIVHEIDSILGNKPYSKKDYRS
For test [6] the target is unchanged. Briefly: enhancers of rat Kvbeta2 NADPH turnover – biochemical, NADPH fluorescence, primary screen (AID 623;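 active means NADPH fluorescence slope more negative than the mean of all samples by about 3 SD, 99.7% confidence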;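 further: fluorescence intensity change per second fitted from 20 to 320 s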). As to conditions: Recombinant KvBeta, NADPH fluorescence decrease slope, 10 min; at 10 µM; stronger effect = lower value.
The target in test [7] is Muscarinic acetylcholine receptor M4 (Homo sapiens) (UniProt P08173). The test can be described thus: M4-linked GIRK flux change, two-sided – cell-based, HEK293 M4/GIRK, thallium flux, BTC-AM, M4 allosteric agonist project, primary screen (AID 625;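 active means fluorescence slope after compound addition differing from the mean of all tested samples at 99.7% confidence, mostly higher but some lower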;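 further: thallium influx through GIRK channels coupled to M4 in HEK293 cells with BTC-AM dye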). As to conditions: at 10 µM, actives lie on both sides. The essentials:
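Material – HEK293 cells with M4 receptor and GIRK channels · Buffer or medium – pH 7.3 thallium assay buffer · Doses – one dose, 10 µM final · Timing – cells overnight at 37 °C, BTC-AM loading 1 h, reads 2 min total · Measured by – kinetic fluorescence with BTC-AM dye · Controls – carbachol and DMSO controls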

A short description of test [8]: inhibitors of larval lipid processing in zebrafish, primary screen, whole organism, PED6 fluorescence, gall bladder and intestine (AID 686;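 active means a full or partial loss of lipid-probe fluorescence in the fish gall bladder, intestine or both, judged by eye; inactive means no fluorescence loss, or compound toxic to the fish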;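 further: larvae 5 to 7 days old with five fish per well; signal comes from phospholipase A2 cleavage of quenched PED6 carried via bile; overnight exposure to compound and PED6 before scoring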). As to conditions: Zebrafish larvae PED6 lipid processing, fluorescence scoring; screened at 20 µM (by protocol). The essentials:
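system = live zebrafish larvae aged 5-7 days, whole organism | probe or stimulus = ingested quenched lipid PED6 at 100 nM | doses = 20 µM single dose | timing = overnight exposure | detection = fluorescence microscopy with visual scoring of gall bladder and intestine | read-out = visual per-well fluorescence inhibition score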

A short description of test [9]: loss of swimming-algae plug formation – whole organism, Chlamydomonas reinhardtii, WT vs cilia-less mutant, absorbance, 96-well, primary screen (AID 463189;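 active means inhibition at or above 50% relative to wild type and mutant plate controls; inactive means inhibition below 50%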;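 further: 0% = wild type cc124 cells in DMSO and 100% = ciliumless bld1 mutant cells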). As to conditions: Chlamydomonas reinhardtii gravitaxis, OD600 absorbance, 2 days; at 10 µM; stronger effect = higher value.
The mark [10] stands for this setting: measured here: cell density z-score.
Where [11] appears, read: measured here: nuclear c-Myc green intensity z-score.
Setting [12] is: measured here: nuclear pErk red intensity z-score, stronger effect = higher value.

The structures appear in SMILES notation. Calls of active or inactive are those of the source.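 How the source made its calls, unless noted: active means compounds giving at least 50% inhibition in the cell-based MKP-3 phosphatase rescue imaging test; inactive means the rest.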

Sequence of Muscarinic acetylcholine receptor M4 (Homo sapiens) (P08173 whole entry, looked up): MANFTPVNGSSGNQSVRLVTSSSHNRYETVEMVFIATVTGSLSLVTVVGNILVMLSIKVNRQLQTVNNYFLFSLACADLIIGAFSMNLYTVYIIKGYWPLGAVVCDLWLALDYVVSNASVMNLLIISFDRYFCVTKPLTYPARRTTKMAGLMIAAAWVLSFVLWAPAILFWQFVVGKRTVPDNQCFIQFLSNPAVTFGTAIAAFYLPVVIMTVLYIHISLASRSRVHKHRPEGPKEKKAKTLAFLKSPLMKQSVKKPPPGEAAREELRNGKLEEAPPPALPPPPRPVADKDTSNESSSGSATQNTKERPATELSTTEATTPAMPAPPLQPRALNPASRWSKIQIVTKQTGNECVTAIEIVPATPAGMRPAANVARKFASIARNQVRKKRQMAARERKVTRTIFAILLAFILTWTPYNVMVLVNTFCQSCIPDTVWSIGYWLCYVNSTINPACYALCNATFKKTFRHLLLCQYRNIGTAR

Take `CC1(C)CC(=O)C2=C(C1)OC(N)=C(C#N)C21C(=O)N(CN2CCOCC2)c2ccccc21` (centres undefined): the cell count in test [1] came to 371. In addition, the inhibition (as a rule, the relative decrease from the control value, in per cent) in [1] was -2.9% (inactive); in [2], -122% (inactive); in [4], 19.4% (inactive); in test [9], 36.4% (inactive). In addition, the nuclei count in [2] was 138%. Moreover, the figures for the z-score in [3] (setting [10]), in [3] (setting [11]) and in test [3] (setting [12]) were 0.502, -1.1 and -1.15, respectively. The fluorescence slope in test [5] is -0.479 (inactive); in test [7], 0.00562 (inactive). Besides, in [6], the NADPH fluorescence slope is -3.3e-05 (inactive). In test [8], the result was inactive.

Take `CCOC(=O)C1=C(C)NC(=O)C1CC(=O)Nc1ccccc1` (centres undefined): the cell count in [1] was 377. Further, the inhibition in test [1] was -4.8% (inactive); in test [2], -73.4% (inactive); in [4], 3.42% (inactive); in test [9], -5.87% (inactive). The nuclei count in test [2] was 139%. Moreover, the z-score in test [3] (setting [10]) was -0.173; in [3] (setting [11]) it was 0.561; in test [3] (setting [12]), 0.408. The fluorescence slope is -0.443 (inactive) in test [5] and 0.00567 (inactive) in test [7]. Besides, the NADPH fluorescence slope in test [6] is -0.000122 (inactive). In addition, the molecule was called inactive in test [8].

`Cn1c(=O)[nH]c(=O)c2c1nc(Br)n2CCSc1nnnn1-c1ccccc1`: in [1], the cell count was 639. In addition, the inhibition in test [1] was 0.9% (inactive); in test [2], -40.4% (inactive); in test [4], 3.42% (inactive); in test [9], 27.6% (inactive). The same molecule returned a nuclei count in test [2] of 177%. Further, the z-score was -0.541 in test [3] (setting [10]), -0.392 in test [3] (setting [11]) and 1.24 in [3] (setting [12]). For the same molecule, the fluorescence slope in [5] is -0.384 (inactive); in test [7] it was 0.00586 (inactive). Besides, the NADPH fluorescence slope in test [6] was -4e-05 (inactive). Also, in [8], the molecule was classed as inactive.

`Cn1c(NCC(O)c2ccccc2)nc2c1c(=O)n(Cc1ccc(Cl)cc1)c(=O)n2C` (centres undefined): the cell count in test [1] amounted to 676. The inhibition in test [1] was 8.4% (inactive); in test [2], -18% (inactive); in [4], -9.53% (inactive); in [9], 8.04% (inactive). In addition, the nuclei count in test [2] is 103%. For the same molecule, the z-score in [3] (setting [10]) is -0.206; in [3] (setting [11]), 0.674; in test [3] (setting [12]), -0.257. Also, the fluorescence slope in test [5] was -0.423 (inactive); in test [7], 0.00426 (inactive). Further, the NADPH fluorescence slope in test [6] is -4.1e-05 (inactive). Also, the molecule was classed as inactive in [8].

Regarding `Brc1ccc2c(c1)CNc1c(ncnc1N1CCOCC1)O2`, in test [1], the cell count turned out to be 521. Also, the inhibition in test [1] was -0.7% (inactive); in [2], 2% (inactive); in test [4] it was 3.42% (inactive); in [9], 24.2% (inactive). Also, the nuclei count in test [2] turned out to be 90%. Also, the z-score in test [3] (setting [10]) was -1.15; in test [3] (setting [11]), 1.47; in test [3] (setting [12]) it was 1.59. Besides, the results for the fluorescence slope in [5] and in [7] were -0.429 (inactive) and 0.00419 (inactive), respectively. Further, the NADPH fluorescence slope in [6] was 2.8e-05 (inactive). In test [8], the call was inactive.

Regarding `CC1(C)Cc2[nH]c(=O)c(C#N)cc2CS1`, the cell count in test [1] turned out to be 595. The inhibition was -11.1% (inactive) in test [1], -93.7% (inactive) in test [2], -0.233% (inactive) in [4] and 3.23% (inactive) in test [9]. The molecule further displayed a nuclei count in [2] of 149%. In addition, the z-score in test [3] (setting [10]) is 0.698; in test [3] (setting [11]), -0.413; in test [3] (setting [12]), 1.37. Besides, the results for the fluorescence slope in test [5] and in test [7] were -0.435 (inactive) and 0.00467 (inactive), respectively. The NADPH fluorescence slope in [6] is -0.000124 (inactive). In test [8], the result was inactive.

For `Cn1c(NCc2ccccc2)nc2c1c(=O)n(Cc1ccccc1)c(=O)n2C`, the cell count in test [1] turned out to be 694. Moreover, the inhibition in test [1] is -5.5% (inactive); in test [2] it was -54.8% (inactive); in test [4] it was 5.95% (inactive); in test [9], 6.49% (inactive). In [2], this molecule gave a nuclei count of 172%. Besides, the z-score was 0.899 in test [3] (setting [10]), -0.674 in [3] (setting [11]) and 1.21 in test [3] (setting [12]). Besides, the fluorescence slope in [5] is -0.461 (inactive); in test [7], 0.00535 (inactive). In [6], the NADPH fluorescence slope was -8.2e-05 (inactive). Besides, in test [8], the molecule was called inactive.

For `N#CC1=C(N)OC2=C(C(=O)CCC2)[C@]12C(=O)N(CC(N)=O)c1ccccc12`, the cell count in [1] was 485. The inhibition in test [1] was -9.7% (inactive); in [2] it was -41.1% (inactive); in test [4] it was -7.28% (inactive); in [9], -0.197% (inactive). This molecule also had a nuclei count in test [2] of 130%. The z-score in test [3] (setting [10]) was -0.751; in test [3] (setting [11]), 0.747; in [3] (setting [12]) it was -0.43. Besides, the fluorescence slope in test [5] is -0.431 (inactive); in [7], 0.00487 (inactive). Further, the NADPH fluorescence slope in [6] was -3e-05 (inactive). Besides, in test [8], the molecule was called inactive.

As for `COc1cccc(C(=O)Nc2ccc(-c3nnc(-c4ccco4)o3)cc2)c1`, the cell count in test [1] was 684. Also, the inhibition in test [1] was 6.3% (inactive); in test [2] it was 25.7% (inactive); in test [4] it was 1.63% (inactive); in test [9], -6.98% (inactive). The molecule further displayed a nuclei count in test [2] of 158%. The figures for the z-score in [3] (setting [10]), in [3] (setting [11]) and in test [3] (setting [12]) were -0.186, 0.958 and -0.649, respectively. The values for the fluorescence slope in test [5] and in test [7] were -0.476 (inactive) and 0.00624 (inactive), respectively. The NADPH fluorescence slope in test [6] was -4.6e-05 (inactive). Also, the molecule was called inactive in test [8].

As to `C=CCNc1nc(N2CCOCC2)c(C#N)c2c1CN(C)CC2`, the cell count in test [1] is 600. In addition, the inhibition in test [1] was -5.7% (inactive); in test [2], -83.6% (inactive); in test [4] it was 9.07% (inactive); in test [9], 1.91% (inactive). The molecule also gave a nuclei count in [2] of 138%. Further, the figures for the z-score in test [3] (setting [10]), in test [3] (setting [11]) and in test [3] (setting [12]) were 0.63, -0.71 and 0.0349, respectively. In addition, the fluorescence slope in test [5] is -0.417 (inactive); in test [7], 0.00406 (inactive). Also, the NADPH fluorescence slope in [6] is -9.1e-05 (inactive). Further, the molecule was called inactive in test [8].

Regarding `CSc1cc(C)nc(N(C)C(C)=O)n1`, in test [1], the cell count was found to be 672. In addition, the inhibition was -1.4% (inactive) in test [1], -9.4% (inactive) in [2], 5.35% (inactive) in [4] and -6.47% (inactive) in test [9]. The same molecule displayed a nuclei count in [2] of 145%. Also, the values for the z-score in test [3] (setting [10]), in test [3] (setting [11]) and in test [3] (setting [12]) were -2.7, 1.16 and 0.496, respectively. Further, the fluorescence slope in test [5] was -0.421 (inactive); in [7] it was 0.00511 (inactive). Also, the NADPH fluorescence slope in [6] was -5.5e-05 (inactive). For the same molecule, the call in test [8] was inactive.

Regarding `CC(C)=CCC(C)(C)CNC(=O)NC1CCCCC1`, in [1], the cell count was 577. Also, the inhibition in test [1] was -4.2% (inactive); in test [2], -143% (inactive); in [4], -0.584% (inactive); in [9], 19.5% (inactive). The molecule further had a nuclei count in test [2] of 147%. For the same molecule, the results for the z-score in test [3] (setting [10]), in test [3] (setting [11]) and in test [3] (setting [12]) were -0.346, -0.203 and -0.256, respectively. Also, the fluorescence slope in test [5] was -0.459 (inactive); in test [7] it was 0.00622 (inactive). In test [6], the NADPH fluorescence slope was -0.000111 (inactive). The result in test [8] was inactive.

With `Cc1cc(Nc2ccc3ccccc3c2)n2ncnc2n1`, the cell count in test [1] came to 503. Moreover, the inhibition in [1] was -0.6% (inactive); in [2] it was 56.4% (inactive); in test [4] it was 3.97% (inactive); in test [9], -3.1% (inactive). The same molecule yielded a nuclei count in test [2] of 146%. Besides, the z-score is -0.633 in test [3] (setting [10]), 0.516 in test [3] (setting [11]) and -1.5 in test [3] (setting [12]). Further, the fluorescence slope was -0.414 (inactive) in test [5] and 0.00533 (inactive) in test [7]. The NADPH fluorescence slope in test [6] is -4.4e-05 (inactive). Further, in [8], the result was inactive.

These data come from PubChem BioAssay.
